Data from ChEMBL document CHEMBL1148178, “Dicranin, an antimicrobial and 15-lipoxygenase inhibitor from the moss Dicranum scoparium” (1993).

Experiments:
Type in all cases: functional
Settings in all cases: read-out: Diameter of inhibition zone
[1] = system: Geobacillus stearothermophilus; assay: Antibacterial activity against Bacillus stearothermophilus NCA 1518 at 1000 ug/disk after 24 hrs by disk diffusion assay
In short: (§1)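 Sterile 6 mm filter-paper disc bearing sample set in the centre of a Petri dish of 15 ml plate count agar. Overlaid with 3 ml soft nutrient agar (nutrient broth + 0.7% agar) seeded with 1% of a 16–18 h culture of the test strain. Read-out is the diameter of the growth-free zone around the disc.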

[2] = system: Bacillus cereus; assay: Antibacterial activity against Bacillus cereus NCIB 3329 at 500 ug/disk after 24 hrs by disk diffusion assay; in short: as §1
[3] = system: Bacillus subtilis; assay: Antibacterial activity against Bacillus subtilis NCIB 3610 at 1000 ug/disk after 24 hrs by disk diffusion assay; in short: as §1
[4] = system: Staphylococcus aureus; assay: Antibacterial activity against Staphylococcus aureus T-AQ 49/YF29 at 1000 ug/disk after 24 hrs by disk diffusion assay; in short: as §1
[5] = system: Enterococcus faecalis; assay: Antibacterial activity against Streptococcus faecalis NCIB 775 at 1000 ug/disk after 24 hrs by disk diffusion assay
In short: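 Test material loaded onto 6 mm sterile filter-paper discs. Each disc sits at the centre of a plate of 15 ml plate count agar overlaid with 3 ml soft nutrient agar (nutrient broth + 0.7% agar) carrying 1% of a 16–18 h culture. Activity is read as the diameter of the no-growth zone around the disc.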

CCCCCC/C=C\CCCCCCCC(=O)O [PALMITOLEIC ACID]
zone of inhibition at 1000 µg/disc [1]: 45 mm
zone of inhibition at 500 µg/disc [2]: 14 mm
zone of inhibition at 1000 µg/disc [3]: 14 mm
zone of inhibition at 1000 µg/disc [4]: 22 mm
zone of inhibition at 1000 µg/disc [5]: 20 mm
